Tests used:
[1] = Resistance Index is the ratio of EC50 of LoVo/Dx cell line and EC50 of LoVo cell line; assay type: functional
[2] = system: L1210; assay: The compound was tested in vitro for cytotoxic activity against L1210 Murine leukemia cell line; assay type: functional, cell-based; conditions: Mus musculus
How it was run: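 Murine L1210 leukemia cells grown in suspension in RPMI 1640 with 5% fetal calf serum and penicillin/streptomycin, 37 °C, 5% CO2, passaged every 2–3 days. Log-phase cells seeded at 0.05×10^6 cells/mL. Exposure 48 h. Growth read by cellular protein content. EC50 is the concentration giving 50% growth inhibition. At least five runs, mean ± SEM.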

[3] = system: LoVo; assay: The compound was tested in vitro for cytotoxic activity against sensitive LoVo human colon adenocarcinoma cell line; assay type: functional, cell-based
How it was run: (§1)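 LoVo and doxorubicin-resistant LoVo/Dx monolayers grown in Ham's F-12 with 10% fetal calf serum, penicillin/streptomycin, L-glutamine and MEM vitamins, 37 °C, 5% CO2. Log-phase cells seeded at 0.02×10^6 cells/mL. Exposure 72 h. Growth measured by cellular protein content. EC50 is the concentration giving 50% growth inhibition. At least five runs, mean ± SEM.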

[4] = system: LoVo; assay: The compound was tested in vitro for cytotoxic activity against Doxorubicin resistant LoVo/Dx human colon adenocarcinoma cell line; assay type: functional, cell-based; how it was run: as §1
[5] = system: Mus musculus; assay: The compound was tested for anti tumor activity against P388 Murine Leukemia (%T/C = ratio of survival time of the treated to the control mice) at 0.78 mg/kg; assay type: functional
How it was run: (§2)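 P388 leukemia cells, 10^6 per mouse, given ip on day 0 to (BALB/c × DBA/2) F1 hybrid mice; line kept by ip passage in DBA/2 mice. Groups of 6 treated and 12 control mice. %T/C = mean survival time of treated / control × 100; ≥125 taken as significant.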

[6] = system: Mus musculus; assay: The compound was tested for anti tumor activity against P388 Murine Leukemia (%T/C = ratio of survival time of the treated to the control mice) at 3.12 mg/kg; assay type: functional; how it was run: as §2
[7] = species on record: Mus musculus; assay: The compound was tested for toxicity (number of toxic deaths/total number of mice 7 days after the day 5 injection); 6/6; assay type: organism-based; conditions: in vivo, 168 h
[8] = system: Mus musculus; assay: The compound was tested for anti tumor activity against P388 Murine Leukemia (%T/C = ratio of survival time of the treated to the control mice) at 1.56 mg/kg; assay type: functional; how it was run: as §2
[9] = species on record: Mus musculus; assay: The compound was tested for toxicity (number of toxic deaths/total number of mice 7 days after the day 5 injection); 0/6; assay type: organism-based; conditions: in vivo, 168 h
[10] = system: Mus musculus; assay: The compound was tested for anti tumor activity against P388 Murine Leukemia (%T/C = ratio of survival time of the treated to the control mice) at 0.19 mg/kg; assay type: functional; how it was run: as §2
[11] = system: Mus musculus; assay: The compound was tested for anti tumor activity against P388 Murine Leukemia (%T/C = ratio of survival time of the treated to the control mice) at 0.39 mg/kg; assay type: functional; how it was run: as §2
[12] = species on record: Mus musculus; assay: The compound was tested for toxicity (number of toxic deaths/total number of mice 7 days after the day 5 injection); 1/6; assay type: organism-based; conditions: in vivo, 168 h

SMILES | Resistance index [1] | EC50 [2] [nM] | EC50 [3] [nM] | EC50 [4] [nM] | T/C [5] [%] | T/C [6] [%] | Toxicity [7] | T/C [8] [%] | Toxicity [9] | T/C [10] [%] | T/C [11] [%] | Toxicity [12]
CCN(CC)CCNc1ccc2c(=O)n(CCN(C)C)c(=O)n3c4ccccc4c(=O)c1c23.Cl | 1.9 | 52 | 52 | 100 | – | – | – | – | – | – | – | –
Cl.O=C1c2ccccc2C(=O)c2c(NCCNCCO)ccc(NCCNCCO)c21 | 57.5 | 350 | 640 | 36800 | – | – | – | – | – | – | – | –
CN(C)CCn1c(=O)c2ccc(NCCN3CCNCC3)c3c(=O)c4ccccc4n(c1=O)c23.Cl | 1.2 | 210 | 850 | 1000 | – | – | – | – | – | – | – | –
CN(C)CCn1c(=O)c2ccc(NCCNCCO)c3c(=O)c4ccccc4n(c1=O)c23.Cl | 7.7 | 4.5 | 30 | 230 | 233 | 70 | 6 | 167 | 0 | 189 | 244 | –
CN(C)CCCNc1ccc2c(=O)n(CCN(C)C)c(=O)n3c4ccccc4c(=O)c1c23.Cl | 0.8 | 63 | 190 | 160 | – | – | – | – | – | – | – | –
CN(C)CCNc1ccc2c(=O)n(CCN(C)C)c(=O)n3c4ccccc4c(=O)c1c23.Cl | – | 2.2 | – | – | 222 | 70 | 6 | 100 | 0 | 166 | 222 | 1
CN(C)CCn1c(=O)c2ccc(Cl)c3c(=O)c4ccccc4n(c1=O)c23.Cl | 1.2 | 500 | 1200 | 1400 | – | – | – | – | – | – | – | –

Source: ChEMBL document CHEMBL1128520, “Synthesis of (dialkylamino)alkyl-disubstituted pyrimido[5,6,1- de]acridines, a novel group of anticancer agents active on a multidrug resistant cell line” (J Med Chem, 1995)
